In brackets after ≈: the same amount, converted by molar mass. Activity calls are given as the source filed them.
Tests used:
[1] = AUC (0 to infinity) in Sprague-Dawley rat at 3 mg/kg, iv by HPLC-MS method; format: ADME, organism-based; design: time infinity, dose 3 mg/kg, route intravenous; details: plasma
Procedure, shortened: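 Male rats (330−380 g, 9−10 weeks old), jugular vein cannulated 1 day before dosing, fasted; 3 mg/kg iv or oral in DMA/PEG400 (30/70, v/v), n = 3. Blood (150 μL) drawn at 0, 2, 5 (iv only), 15, 30 min and 1, 2, 4, 6, 8, 12, 24 h, kept on ice; plasma analysed by HPLC-MS; noncompartmental analysis.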

Mus musculus [2] = assay: Toxicity in Nu-Foxn1'nu mouse assessed as effect on motor coordination at 5 mg/kg, po administered once daily on day 1 to 10, day 15 to 19 and day 22 to 26 measured during day 58 to 61 post dose by rotarod test; format: organism-based; design: dose 5 mg/kg, route oral; details: in vivo
Procedure, shortened: (§1)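 Male nude mice already used in the A549 xenograft study (oral dosing, vehicle 25% DMA + 75% PEG400). Groups: vehicle (n = 8), 5 mg/kg (n = 7), 10 mg/kg (n = 8), plus untreated nontumor mice (n = 5). Rota-rod training on day 58, testing on days 59–61, rod accelerating 2 to 30 rpm over 300 s. Read-out was latency to fall, 300 s cutoff.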

NUGC-3 = assay: Growth inhibition of human NUGC3 cells; format: functional
Procedure, shortened: (§2)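 Cells seeded per well: NUGC-3 4500, HONE-1 6000, MCF-7 6500, NCI-H460 2500, HepG2 10000, A549 5000; A549 grown in RPMI 1640 with 2 g/L NaHCO₃, 2 mM L-glutamine and 10% FBS. GI₅₀ = concentration giving 50% growth inhibition, mean of at least three experiments each in duplicate. Paclitaxel served as positive control.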

NCI-H460 [3] = assay: Induction of c-Jun protein accumulation in human NCI-H460 cells incubated for 24 hrs by Western blotting; format: functional, cell-based
A549 [4] = assay: Down regulation of cyclin A2 expression in human A549 cells incubated for 24 hrs by Western blotting; format: functional, cell-based
RAW264.7 [5] = assay: Reduction in LPS/INFgamma-induced COX2 protein expression in mouse RAW264.7 cells incubated for 20 hrs by Western blotting; format: functional, cell-based
Procedure, shortened: (§3)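 LPS/IFNγ-stimulated RAW264.7 cells treated with compound for 20 h. iNOS, COX-2 and GAPDH detected by Western blot; representative of at least three independent experiments.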

[6] = Cmax in Sprague-Dawley rat at 3 mg/kg, po by HPLC-MS method; format: ADME, organism-based; design: dose 3 mg/kg, route oral; details: in vivo
Procedure, shortened: (§4)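 Male rats (330−380 g, 9−10 weeks), jugular vein cannula implanted 1 day before, fasted. 3 mg/kg given iv or orally (n = 3) in DMA/PEG400 30/70 v/v. Blood (150 μL) drawn at 0, 2, 5 (iv only), 15, 30 min and 1, 2, 4, 6, 8, 12, 24 h; plasma analysed by HPLC-MS; noncompartmental analysis.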

[7] = Solubility in DMA; format: physicochemical
NCI-H460 [8] = assay: Growth inhibition of human NCI-H460 cells; format: functional; procedure, shortened: as §2
[9] = Solubility in DMSO; format: physicochemical
Procedure, shortened: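 Compound dissolved in DMSO with sonication; maximal volume before precipitation measured and used to calculate saturation solubility.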

Mus musculus [10] = assay: Toxicity in human A549 cells xenografted Nu-Foxn1'nu mouse assessed as incidence of overt toxicity at 10 mg/kg, po administered once daily on day 1 to 10, day 15 to 19 and day 22 to 26; format: organism-based; design: dose 10 mg/kg, route oral; details: in vivo
Procedure, shortened: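 Four-week-old male nude mice given 10 million A549 cells subcutaneously in the right flank. At ~60 mm³, randomised to vehicle (25% DMA + 75% PEG400) or oral gavage once daily (n = 8). Mice monitored for overt adverse signs, with body weight tracked.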

[11] = tested on: Transmissible gastroenteritis virus; assay: Antiviral activity against Transmissible gastroenteritis virus infected in ST cells assessed as reduction in caspase-3 activation pre-treated before virus infection measured 16 hrs post virus infection by Western blotting; format: functional, organism-based
Procedure, shortened: (§5)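 ST cells pretreated with compound, then infected with TGEV. Western blot for nucleocapsid (N) protein, caspase 3 (cleavage of procaspase 3) and GAPDH at 16 hpi. Representative of at least three independent experiments.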

[12] = tested on: Transmissible gastroenteritis virus; assay: Antiviral activity against Transmissible gastroenteritis virus infected in ST cells assessed as reduction in N-protein expression pre-treated before virus infection measured 16 hrs post virus infection by Western blotting; format: functional, organism-based; procedure, shortened: as §5
[13] = Tmax in Sprague-Dawley rat at 3 mg/kg, po by HPLC-MS method; format: ADME, organism-based; design: dose 3 mg/kg, route oral; details: in vivo; procedure, shortened: as §4
MCF7 [14] = assay: Growth inhibition of human MCF7 cells; format: functional; procedure, shortened: as §2
MCF7 [15] = assay: Down regulation of cyclin A2 expression in human MCF7 cells incubated for 24 hrs by Western blotting; format: functional, cell-based
[16] = Apparent elimination half life in Sprague-Dawley rat at 3 mg/kg, po by HPLC-MS method; format: ADME, organism-based; design: dose 3 mg/kg, route oral; details: in vivo, read-out: betat1/2(app) (converted); procedure, shortened: as §4
MCF7 [17] = assay: Induction of c-Jun protein accumulation in human MCF7 cells incubated for 24 hrs by Western blotting; format: functional, cell-based
A549 [18] = assay: Induction of c-Jun protein accumulation in human A549 cells incubated for 24 hrs by Western blotting; format: functional, cell-based
[19] = Growth inhibition of human HONE1 cells; format: functional; procedure, shortened: as §2
[20] = Oral bioavailability in Sprague-Dawley rat at 3 mg/kg by HPLC-MS method; format: ADME, organism-based; details: in vivo; procedure, shortened: as §4
[21] = Apparent elimination half life in Sprague-Dawley rat at 3 mg/kg, iv by HPLC-MS method; format: ADME, organism-based; design: dose 3 mg/kg, route intravenous; details: in vivo, read-out: betat1/2(app) (converted); procedure, shortened: as §4
A549 [22] = assay: Growth inhibition of human A549 cells; format: functional; procedure, shortened: as §2
NCI-H460 [23] = assay: Down regulation of cyclin A2 expression in human NCI-H460 cells incubated for 24 hrs by Western blotting; format: functional, cell-based
RAW264.7 [24] = assay: Reduction in LPS/INFgamma-induced iNOS protein expression in mouse RAW264.7 cells incubated for 20 hrs by Western blotting; format: functional, cell-based; procedure, shortened: as §3
[25] = tested on: Transmissible gastroenteritis virus; assay: Antiviral activity against Transmissible gastroenteritis virus infected in ST cells pre-treated 2 hrs before virus infection measured 6 hrs post virus infection by immunofluorescent assay; format: functional, organism-based; details: Alphacoronavirus 1, ST
Procedure, shortened: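 ST cells, with or without 2 h compound pretreatment (10 concentrations), infected with TGEV at MOI 10. Immunofluorescence with anti-spike and anti-nucleocapsid antibodies at 6 hpi. EC50 from dose–response curves, mean of at least three experiments, each in duplicate.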

HepG2 = assay: Growth inhibition of human HepG2 cells; format: functional; procedure, shortened: as §2
Mus musculus [26] = assay: Toxicity in Nu-Foxn1'nu mouse assessed as effect on motor coordination at 10 mg/kg, po administered once daily on day 1 to 10, day 15 to 19 and day 22 to 26 measured during day 58 to 61 post dose by rotarod test; format: organism-based; design: dose 10 mg/kg, route oral; details: in vivo; procedure, shortened: as §1
[27] = Cytotoxicity against mouse RAW264.7 cells; format: cell-based
Procedure, shortened: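 RAW264.7 cells stimulated with LPS/IFNγ and compound-treated in parallel with the NO assay; CC50 taken as concentration giving 50% inhibition of cell growth. Mean of at least three experiments, each in duplicate.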

Rattus norvegicus = assay: Antiinflammatory activity against Sprague-Dawley rat assessed as reduction in carrageenan-induced hind paw edema at 5 mg/kg, ip; format: functional; design: scale not given: the % may be the effect or the level left; details: route intraperitoneal
Procedure, shortened: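 Female Sprague−Dawley rats (193−214 g, 8−9 weeks, n = 5) dosed ip 1 h before subplantar injection of 100 μL 1% carrageenan in saline into the left hind paw. Vehicle group received DMSO (100 μL); indomethacin served as positive control. Inhibition of 30% or more counted as significant.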

## CCN1Cc2c(c3ccc(OC)cc3c3cc(OC)c(OC)cc23)C(O)C1 (stereo not given)
[1]
  AUC(0-inf): 999 ng·h/mL
Mus musculus [2]
  Activity: Non-toxic
NUGC-3
  GI50: 30 nM
NCI-H460 [3]
  Activity: Active
A549 [4]
  Activity: Active
RAW264.7 [5]
  Activity: Active
[6]
  Cmax: 72.4 ng/mL
[7]
  solubility: soluble
NCI-H460 [8]
  GI50: 20 nM
[9]
  solubility: 60.5 mM (≈ 22.2 mg/mL)
Mus musculus [10]
  Activity: Non-toxic
[11]
  Activity: Active
[12]
  Activity: Active
[13]
  Tmax: 18 min
MCF7 [14]
  GI50: 40 nM
MCF7 [15]
  Activity: Active
[16]
  half-life: 708 min
MCF7 [17]
  Activity: Active
A549 [18]
  Activity: Active
[19]
  GI50: 60 nM
[20]
  bioavailability: 63.5%
[21]
  half-life: 48 min
A549 [22]
  GI50: 20 nM
NCI-H460 [23]
  Activity: Active
RAW264.7 [24]
  Activity: Active
[25]
  EC50: 40 nM
HepG2
  GI50: 40 nM
Mus musculus [26]
  Activity: Non-toxic
[27]
  CC50: 240 nM
Rattus norvegicus
  Activity: >60%
